# High-throughput results from PubChem BioAssay.
# Hits are enriched below; roughly 4.8% of the tested compounds scored in any of these assays.
# CSC inhib – cancer stem cell viability inhibitors, primary screen, luminescence. inhibition, % at 7.5 µM. cancer stem cell-like cells viability. AID 2717, 2010. actives 1.1% (n = 300,000); in the data active = inhibition above about 75%; inconclusive = no clear call, values can overlap the other calls; tested in HMLE shEcad cells
# UPR XBP1 act – activators of adaptive XBP1 UPR arm, primary screen, cell-based, CHO-XBP1 luciferase reporter, luminescence, uHTS | IRE1-XBP1 UPR activation; percent of tunicamycin response, DMSO as zero | activation, % at 20 µM | actives 0.33% (n = 330,000) | AID 463104, 2010;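 active = versus positive control, 20 µM dose yields 30% or more activation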;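 note: 100% = tunicamycin at 10 µg/mL and 0% = DMSO only wells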
#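 Signal: luciferase luminescence; Assay system: CHO-XBP1 luciferase reporter cells; Amount: one thousand reporter cells per well; Dosing: 20 µM single concentration, DMSO 1%; Benchmarks: high control tunicamycin 10 µg/mL final, low control DMSO vehicle only; Schedule: 6 h compound exposure at 37 °C, 5% CO2; Evaluation: percent activation relative to tunicamycin reference.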
# SKKanGAS inh – S. pyogenes SKKanGAS growth inhibitors in kanamycin, primary screen, streptokinase expression inhibitor project, SKKanGAS strain, BacTiter-Glo luminescence. 6 h. inhibition, % at 7.5 µM. actives 1.3% (n = 300,000). AID 1662, 2009;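 active = mean replicate score, as percent of positive control median, at least 50; inconclusive = mean below 50 but one replicate at or above 50; inactive = mean and every replicate below 50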;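 note: strain carries kanamycin resistance gene driven by streptokinase promoter and grows in 40 µg/ml kanamycin; loss of luminescence reflects streptokinase promoter inhibition or plain growth inhibition; 0% = median of DMSO wells and 100% = positive control at its reference dose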
# Beta cell apopt – inhibitors of cytokine-induced beta cell apoptosis, primary screen, luminescence; actives 0.8% (n = 300,000); INS-1E cytokine-induced death, ATP luminescence, 48 h; percent of positive-control rescue, neutral wells zero; protection from apoptosis, % (test concentration not listed);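 active = Every replicate reaches about 75%, or at least half do and their mean reaches it too, limit read from the data; inconclusive = At least half of replicates reach the limit but their mean does not; inactive = Under half of replicates reach the limit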;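 note: 0% = cytokine-treated negative control wells and 100% = positive control rescue; higher means more ATP so stronger rescue from cytokine killing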
# UPR CHOP act – activators of apoptotic CHOP UPR arm, primary screen, cell-based, CHO-CHOP luciferase reporter, luminescence, uHTS; actives 0.34% (n = 330,000); UPR activation; percent of tunicamycin response over DMSO baseline; activation, % at 10 µM; AID 449763, 2010;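 active = at 10 µM dose, activation of 40% or more, normalized to positive control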;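 note: 100% = tunicamycin at 10 µg/mL and 0% = DMSO alone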
#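 System: CHO-CHOP luciferase reporter cell line; amount: 500 cells/well; buffer or medium: F12 medium containing 10% fetal bovine serum; incubation: 6 h compound exposure at 37 °C after overnight seeding; measured by: luciferase luminescence after 10 min with Steady-Glo reagent; evaluation: % reporter activation, DMSO baseline versus tunicamycin full activation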
# Mdm2-MdmX inh – inhibitors of human Mdm2-MdmX association, primary screen, cell-based, luminescence, split luciferase, SaOS-2, uHTS; SaOS-2 split-luciferase Mdm2/MdmX complementation; inhibition, % at 8 µM; actives 3% (n = 330,000); AID 485346, 2010;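 active = inhibition of at least 50% at 8 µM in the primary screen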
# Target sequence (O15151 whole entry, looked up): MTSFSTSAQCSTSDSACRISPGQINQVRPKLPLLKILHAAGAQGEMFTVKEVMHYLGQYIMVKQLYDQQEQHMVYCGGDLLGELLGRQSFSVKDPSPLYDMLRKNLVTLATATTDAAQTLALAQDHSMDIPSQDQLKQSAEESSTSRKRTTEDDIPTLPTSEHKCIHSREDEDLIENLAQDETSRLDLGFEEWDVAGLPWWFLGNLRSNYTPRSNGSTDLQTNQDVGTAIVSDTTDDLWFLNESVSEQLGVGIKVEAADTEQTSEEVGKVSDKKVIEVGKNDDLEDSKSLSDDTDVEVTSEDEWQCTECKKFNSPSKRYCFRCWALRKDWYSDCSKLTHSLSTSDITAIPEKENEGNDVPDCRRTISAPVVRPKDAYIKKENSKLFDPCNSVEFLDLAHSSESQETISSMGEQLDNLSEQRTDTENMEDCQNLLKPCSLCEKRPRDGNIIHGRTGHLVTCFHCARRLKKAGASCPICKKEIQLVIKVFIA
# Target sequence (Q00987 whole entry, looked up): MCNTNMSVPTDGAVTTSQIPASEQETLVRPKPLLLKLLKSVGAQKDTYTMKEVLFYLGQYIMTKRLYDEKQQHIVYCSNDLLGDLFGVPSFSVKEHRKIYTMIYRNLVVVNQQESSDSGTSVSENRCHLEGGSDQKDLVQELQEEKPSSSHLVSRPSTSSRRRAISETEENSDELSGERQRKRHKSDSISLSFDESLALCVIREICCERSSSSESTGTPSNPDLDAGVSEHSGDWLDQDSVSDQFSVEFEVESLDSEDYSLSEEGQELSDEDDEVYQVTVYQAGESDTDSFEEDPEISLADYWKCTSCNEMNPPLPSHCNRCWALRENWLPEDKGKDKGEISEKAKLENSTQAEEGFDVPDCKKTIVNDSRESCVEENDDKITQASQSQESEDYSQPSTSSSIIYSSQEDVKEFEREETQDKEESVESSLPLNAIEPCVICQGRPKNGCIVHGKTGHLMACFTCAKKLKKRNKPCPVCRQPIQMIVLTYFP
# Mdm2 MdmX conf – Mdm2-MdmX complex disruptors, retested hits, confirmation, luminescence, single concentration. shares compounds with Mdm2-MdmX inh. Mdm2-MdmX binding, luminescent assay. inhibition, % at 8 µM. actives 55% (n = 10,000). AID 489028, 2010; in the data active = inhibition above about 40%
# Full FLuc ctr – full-length luciferase signal inhibition, confirmation, counter-screen for Mdm2/MdmX interaction inhibitor project, cell-based, single concentration, SaOS-2. SaOS-2 full-length luciferase counterscreen, luminescence. shares compounds with Mdm2-MdmX inh. inhibition, % at 8 µM. actives 77% (n = 6,200);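 active = mean inhibition at 8 µM reaching about 37%, which flags the compound as non-specific, limit read from the data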;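 note: p53-null SaOS-2 cells with luciferase driven by a doxycycline-inducible promoter; compound on cells about two nights before reading with doxycycline added after day one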
# * hit, by the source's call; ? = inconclusive; · = no result given; ! = not confirmed by another sample.
SMILES,CSC inhib,UPR XBP1 act,SKKanGAS inh,Beta cell apopt,UPR CHOP act,Mdm2-MdmX inh,Mdm2 MdmX conf,Full FLuc ctr
COc1cccc(C2C3=C(N=c4s/c(=C\c5cccc(O)c5)c(=O)n42)c2ccccc2CC3)c1OC (stereo not drawn),91*,0,?,3,3,68*,11,·
Clc1ccc(-c2csc3ncnc(NCCN4CCOCC4)c23)cc1,13,2,-7,0,0,45,·,·
CC[n+]1c(/C=C2/C=C(C)CC(C)(C)C2)sc2ccc(OC)cc21,30,-5,3,-5,6,54*,27,57*
Cc1ccc(C)c(OCc2cc(C(=O)NC3CCN(Cc4ccccc4)CC3)no2)c1,12,-4,0,14,0,53*,16,·
C=CCOc1ccccc1CNc1cccc(F)c1,3,-5,0,-2,0,1,·,·
Cc1sc2ncnc(N3CCC(C(=O)Nc4ccccc4C(C)(C)C)CC3)c2c1C,-5,-6,10,3,-2,51*,60*,28
COC(=O)C1=C(C)N(CCc2ccccc2)C(=O)C1(NS(=O)(=O)c1ccc(NC(C)=O)cc1)C(F)(F)F (stereo not drawn),17,1,0,-1,0,65*,32,59*
Cc1ccc(S(=O)(=O)CCC(=O)N(CCCN2CCOCC2)c2nc3ccccc3s2)cc1,9,-8,0,·,21,64*,33,·
O=C(Nc1ccc(Br)cn1)c1cccc2ccccc12,64,11,-6,17,0,56*,50*,81*
COC(=O)CNC(=O)C1CCN(S(=O)(=O)c2cnc[nH]2)CC1,-11,-2,19,-10,-3,24,·,·
COc1ccc(OC)c(Nc2c3c(nc4ccccc24)CCC3)c1,57,8,-3,14,0,51*,62*,79*
COC(=O)c1[nH]c2ccc(C)cc2c1NC(=O)NC1CCCCC1,-6,-5,-11,3,0,39,·,·
Cc1ccc(OCCC(=O)OCC(=O)N2CCN(S(=O)(=O)c3ccc(C)cc3)CC2)cc1,-5,1,1,-3,0,-14,·,·
COc1cc(/C=C/C(=O)c2ccc3c(c2)OCCO3)cc(OC)c1OC,45,-3,3,-21,3,67*,46*,66*
N/C(=N\OC(=O)Cc1ccccc1)c1ccccc1Cl,2,7,10,1,4,-9,·,·
Cc1cc(C)c(C)c(S(=O)(=O)NCC(=O)NCC2CCCCC2)c1C,-22,1,5,-8,-2,15,·,·
CCOC(=O)c1ccc(NC(=O)CN2C(=O)NC3(CCCCCCC3)C2=O)cc1,·,-1,·,-2,-1,6,·,·
C=C(C)n1c(=O)n(Cc2ccccc2C)c2ccccc21,-14,4,16,-2,0,-13,·,·
CCN1C(=NCC2CC2)N[C@@H](c2cccc(C(F)(F)F)c2)C(C(=O)OC)=C1C,4,-4,6,7,-2,28,·,·
Cc1nn(Cc2c(F)c(F)c(F)c(F)c2F)c(C)c1NC(=O)c1ccc(COc2ccc(Cl)cc2Cl)o1,37,1,29,21,4,47,·,·
O=C(c1ccc(S(=O)(=O)Cc2ccccc2F)c([N+](=O)[O-])c1)N1CCCC1,1,-1,1,-43,2,28,·,·
CN(C)C(=O)C(CCN1CCC(O)(c2ccc(Cl)cc2)CC1)(c1ccccc1)c1ccccc1,10,-8,1,7,0,67*,38,85*
Cc1c(N=NC2=C(O)CC(C)(C)CC2=O)cc2c(c1[N+](=O)[O-])C(C)(C)CC2(C)C,11,-4,24,1,1,70*,21,·
COc1ccc(C(=O)CC(Nc2ccc([N+](=O)[O-])cc2)c2ccc(Cl)cc2)cc1 (stereo not drawn),40,2,30,16,2,53*,15,·
COc1ccc(/C=C2\SC(=S)N(CCC(=O)NCCc3ccc(O)cc3)C2=O)cc1,-5,-5,1,-10,0,79*,71*,27
SMILES,CSC inhib,UPR XBP1 act,SKKanGAS inh,Beta cell apopt,UPR CHOP act,Mdm2-MdmX inh,Mdm2 MdmX conf,Full FLuc ctr
COc1ccc(-c2cc(-c3c(O)c(OC)c4occc4c3OC)[nH]n2)cc1OC,14,8,-4,8,2,60*,31,93*
COc1ccc(/C=C2/SC(=O)N(CCC(=O)Nc3ccccc3)C2=O)cc1OC,1,19,2,3,10,75*,26,82*
Oc1nc(Nc2ccc(Cl)cc2Cl)sc1/C=C1\C=Nc2ccccc21,0,0,115*,·,0,86*,34,·
Cc1cc(C(=O)CSc2nnc3ccccn23)c(C)n1-c1ccccc1,-8,-8,-4,1,-10,82*,86*,30
COc1cccc(/C=N/NC(=O)c2[nH]nc3c2CCc2ccccc2-3)c1,37,11,18,39,4,56*,61*,44*
Cc1ccc(NC(=O)c2ccc(N3CCCC3=O)cc2)cc1S(=O)(=O)N1CCCCC1,2,2,·,-3,2,34,·,·
COc1cc2c(-c3ccc4cc[nH]c4c3)c(-c3ccc(C#N)cc3)oc(=O)c2cc1OC,39,0,·,27,0,59*,35,52*
N#Cc1ccccc1S(=O)(=O)Nc1ccc2c(c1)OCCO2,-2,-7,-6,0,-1,8,·,·
COc1ccc(OCc2cccc(C(=O)Nn3cc([N+](=O)[O-])cn3)c2)cc1,42,-7,3,9,-11,79*,71*,4
O=S(=O)(c1ccc(NC(=S)N/N=C/c2ccc(Oc3ccccc3)cc2)cc1)N1CCOCC1,-2,12,-5,5,9,64*,38,85*
O=C(c1ccc(F)cc1F)N1CCCC(c2nc(-c3cccs3)no2)C1 (stereo not drawn),·,6,0,-3,0,12,·,·
CC1(C)C2CCC1(CS(=O)(=O)NCc1ccc(C(F)(F)F)cc1)C(=O)C2 (stereo not drawn),·,0,0,·,1,7,·,·
Cc1nnc2c(NCCc3ccccc3)nc3ccccc3n12,-7,14,0,-3,1,57*,15,·
